Measured values gathered from unrelated publications.
Each line is one published result; the experiments were not run side by side.
Target: Receptor-interacting serine/threonine-protein kinase 2 (RIPK2, Homo sapiens, UniProt O43353)

The remaining activity of `CC(C)(C)c1cc(C=C(C#N)C#N)cc(Br)c1O` is reported as 32.8% (enzyme activity, inhibitor; 0.5 µM).
For `Cc1nn(C)cc1-c1nc2c(N3CCN(Cc4ccc(Cl)cc4)CC3)c(Cl)cnc2[nH]1`, the remaining binding was 100% (binding, competition with immobilised ligand; 1 µM).
`COc1ncccc1-c1cnn2ccc(N3CCN(C(=O)OC(C)C)CC3)nc12` gave a remaining binding of 51% (binding, competition with immobilised ligand; 1 µM).
`N#CC1(c2ccccn2)CCN(Cc2cc(C(=O)O)c(=O)n3ccccc23)CC1` has a remaining binding of 92% (cell-free assay, competition with immobilised ligand; 1 µM).
`Cn1cc(-c2cccc(N3CCc4c(sc5c4CC(C)(C)C5)C3=O)c2CO)cc(Nc2ccncn2)c1=O` has an inhibition of 1% (enzyme activity, inhibitor; 1 µM).
The remaining binding of `Nc1ncc(-c2nc(N3CCOCC3)nc(N3CCOCC3)n2)c(C(F)F)n1` is reported as 100% (binding, competition with immobilised ligand; 10 µM).
With `Cn1cc(-c2cc(F)cc(N3CCn4c(cc5c4CCCC5)C3=O)c2CO)cc(Nc2ccc(N3CCN(C4COC4)CC3)cn2)c1=O` the inhibition was -5% (enzyme activity, inhibitor; 0.1 µM).
For `Cn1cncc1[C@@](O)(COc1ccc(C#N)cc1-c1ccc(OC(F)(F)F)cc1)c1ccc(C#N)cc1`, the remaining binding was 100% (cell-free assay, competition with immobilised ligand; 1 µM).
For `O=c1[nH]c2ccccc2n1C1CCN(Cc2ccc(-c3[nH]c4cc5ncnc5cc4nc3-c3ccccc3)cc2)CC1`, the remaining signal was 89.2% (cell-free assay; 0.5 µM).
